Screening results (PubChem)
ASAP1 GAP inh = inhibitors of human ASAP1 ArfGAP activity, primary screen, biochemical, fluorescence polarization. ASAP1-stimulated ARF1 GTP hydrolysis, GDP FP detection. inhibition, % at 16.5 µM. 360,000 tested, 0.19% active. Arf-GAP with SH3 domain, ANK repeat and PH domain-containing protein 1 (Homo sapiens), …; in the data active means inhibition above about 25%;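 further: 0% = vehicle with enzyme and substrate and 100% = no enzyme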
Target sequence (Q9ULH1 325-724 limits assumed): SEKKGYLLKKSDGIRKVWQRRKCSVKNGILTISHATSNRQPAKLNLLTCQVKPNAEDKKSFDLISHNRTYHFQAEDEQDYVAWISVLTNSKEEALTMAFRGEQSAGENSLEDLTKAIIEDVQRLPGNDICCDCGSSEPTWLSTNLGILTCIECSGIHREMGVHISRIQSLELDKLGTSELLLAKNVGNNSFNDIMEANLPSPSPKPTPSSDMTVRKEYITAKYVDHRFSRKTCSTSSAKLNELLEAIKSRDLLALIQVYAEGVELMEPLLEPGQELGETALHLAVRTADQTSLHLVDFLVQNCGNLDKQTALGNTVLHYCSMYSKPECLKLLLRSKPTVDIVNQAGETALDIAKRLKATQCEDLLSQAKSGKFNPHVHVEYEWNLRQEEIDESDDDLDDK
IMP-1 inhibitor = IMP-1 metallo-beta-lactamase inhibitors, primary screen, biochemical, epi-absorbance readout, Pseudomonas aeruginosa enzyme | metallo-beta-lactamase IMP-1 (Pseudomonas aeruginosa) | AID 1556, 2009 | inhibition, % at 5.6 µM | purified IMP-1, nitrocefin hydrolysis, epi-absorbance fluorescence | 290,000 tested, 0.45% active;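 active means inhibition above the mean plus 3 SD of all compounds in the same screening run, cut at about 4.5% in these data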;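 further: 0% = IMP-1 with DMSO and 100% = DMSO wells lacking enzyme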
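System: purified recombinant IMP-1 beta-lactamase. Medium: Zinc- and detergent-supplemented HEPES buffer, pH 7.1. Compound: one 5.6 µM dose […]. Schedule: 15 min preincubation plus 25 min reaction at 25 °C. Technique: Epi-absorbance fluorescence, 480 nm excitation, 530 nm emission.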
Calb FLC = C. albicans growth inhibition with fluconazole, primary screen, CaCi-2 strain, Alamar Blue fluorescence. C. albicans CaCi-2 + fluconazole, 48 h. 300,000 tested, 0.57% active. AID 1979, 2009. growth inhibition, % (test concentration not listed);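 active means growth inhibition above about 58% in most replicates, limit read from the data, passing the limit was not always enough; inconclusive means exactly half the replicates above a set limit; inactive means most replicates below a set limit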;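 further: all wells also contain fluconazole at 8 µg/ml as a sub-toxic cotreatment; 0% = median of DMSO wells and 100% = median of geldanamycin control wells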
ARFGAP1 inh = inhibitors of rat ARFGAP1 GAP activity, primary screen, biochemical, fluorescence polarization, GDP tracer; inhibition, % at 16.5 µM; ADP-ribosylation factor GTPase-activating protein 1 (Rattus norvegicus), Q62848; Arfgap1-stimulated ARF1 GTP hydrolysis, GDP FP detection; 360,000 tested, 0.26% active; AID 651572, 2012;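 active means inhibition above a per-plate limit, mean inhibition of low control wells plus 3 SD, cut at about 25% in these data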;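 further: 0% = DMSO wells with enzyme and 100% = wells lacking Arfgap1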
Target sequence (Q62848 1-136 limits assumed): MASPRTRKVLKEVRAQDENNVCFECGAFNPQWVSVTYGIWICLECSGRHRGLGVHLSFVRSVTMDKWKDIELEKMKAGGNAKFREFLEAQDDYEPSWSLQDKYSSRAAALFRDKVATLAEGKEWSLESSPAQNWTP
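Assay system: Rat Arfgap1 GAP domain (His6, aa 1-136), purified enzyme | Buffer or medium: HEPES 25 mM pH 7.5, NaCl 150 mM, MgCl2, DTT | Schedule: GTP hydrolysis reaction 2 h at 25 °C | Signal: FP of antibody-bound GDP Alexa 633 tracer, ex 620/em 688 nm | Measure: Percent inhibition of Arfgap1-stimulated GTP hydrolysis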
PHOSPHO1 inh = PubChem AID 1565; 290,000 tested, 1.1% active; Phosphoethanolamine/phosphocholine phosphatase (Homo sapiens), Q8TCT1; inhibition, % at 13.3 µM; recombinant PHOSPHO1, absorbance phosphatase assay; in the data active means inhibition above about 60%
VIM-2 inhibitor = VIM-2 metallo-beta-lactamase inhibitors, primary screen, biochemical, epi-absorbance readout, Pseudomonas aeruginosa enzyme. purified VIM-2, nitrocefin hydrolysis, epi-absorbance fluorescence. inhibition, % at 5.6 µM. 290,000 tested, 0.89% active. AID 1527, 2009;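 active means inhibition above the mean of all tested compounds plus 3 SD, cutoff set per screening run, cut at about 7.5% in these data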;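 further: red hydrolysis product quenches plate fluorescence so inhibitors raise well fluorescence; 0% = enzyme with DMSO and 100% = DMSO without enzyme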
Active calls of the source: *; ? = inconclusive; . = not tested or not shown. Shown are actives, neighbours in structure and some others; about 2.6% of the full set was active somewhere.

SMILES	ASAP1 GAP inh	IMP-1 inhibitor	Calb FLC	ARFGAP1 inh	PHOSPHO1 inh	VIM-2 inhibitor
O=C(c1[nH]c(C(F)(F)F)nc1-c1ccccc1)N1CCC2(CC1)C(=O)NCN2c1ccccc1	-9.1	.	.	-5.3	.	.
CSc1cccc(CN2CCC(n3nccc3NC(=O)C3CC3)CC2)c1	2.0	-3.2	-5.0	-7.0	63.6*	-2.5
CCCc1[nH]c2ccc(C(=O)OC)cc2c1CCC	1.5	-2.3	-4.7	4.1	-7.3	-0.2
COc1ccc2c(CC(=O)OCC(=O)c3ccccc3OC)coc2c1	1.7	-1.7	4.8	-6.8	-8.7	-2.9
CCOC(=O)C1=CCN(S(=O)(=O)c2ccc(Br)cc2)C1c1ccc(C)cc1 (configuration not stated)	8.8	.	.	8.6	.	.
NC(=O)C1=C[C@@H](c2csc3ccccc23)C[C@@H](OCCCCO)O1	3.8	6.3*	-15.5	4.7	19.8	2.9
Clc1ccccc1CSc1nnc([C@@H]2CCCN2)o1	6.0	1.9	5.6	8.0	46.0	0.0
CCOc1ccc(OCC(=O)c2c(O)c3ccccc3oc2=O)cc1	-1.6	-1.1	1.6	-1.3	68.5*	1.5
CCOC(=O)N(C)C[C@H]1OCc2cn(nn2)CCCC(=O)N([C@@H](C)CO)C[C@@H]1C	1.2	.	.	-4.6	.	.
C=CCOc1cccn2c(N(C=O)Cc3ccccc3)c(CC)nc12	1.0	.	.	-5.9	.	.
O=C(O)c1cccc2cc(-c3ccccc3)oc(=O)c12	6.6	4.8*	-3.5	3.7	11.4	4.7
CC(C)(C)c1cc[n+](-c2[nH]c(=O)sc2/C=N/NC(=O)c2ccccc2[O-])cc1	10.6	-1.5	-17.7	-4.4	26.1	0.5
CC(On1nnc2ccccc21)C(=O)N1CCN(Cc2ccccc2)CC1 (configuration not stated)	-2.2	-4.2	-15.2	-4.8	80.3*	-4.3
C[C@H](CO)N1C[C@H](C)[C@H](CN(C)C(=O)Nc2cccc(F)c2)OCc2cnnn2CCCC1=O	-4.0	.	.	4.8	.	.
O=C(Nc1ccccc1N1CCOCC1)c1cc(F)cc(F)c1	6.8	-3.4	97.1*	1.1	32.0	3.0
CC1CCC(C(=O)c2c(O)c3ccccc3oc2=O)CC1 (configuration not stated)	-9.2	-3.0	108.4*	15.1	0.3	-3.5
O=C(CN1C(=O)/C(=C2\SC(=S)N(CCS(=O)(=O)O)C2=O)c2ccccc21)Nc1cccc(Br)c1	1.7	12.7*	2.5	-3.3	-115.0	1.2
CCOC(=O)c1ccc(NC(=O)CCS(=O)(=O)Cc2ccccc2)cc1	0.4	-0.5	-2.1	9.8	62.8*	-2.2
O=C(/C=C/c1ccccc1)c1cc(Br)ccc(=O)c1O	-10.8	-0.2	-3.5	-18.2	38.3	-1.6
O=C(NCCCn1ccnc1)C(=O)NCC1OCCN1S(=O)(=O)c1ccc2c(c1)OCCO2 (configuration not stated)	2.5	5.1*	11.5	-0.9	28.5	1.0
O=C(NC1CCCC1)c1cnn2c(C(F)(F)F)cc(-c3ccco3)nc12	-0.3	-1.9	4.2	12.0	40.8	16.6*
O=C1c2ccccc2S(=O)(=O)N1CC(O)COc1ccc(Cl)cc1 (configuration not stated)	-0.1	-1.3	1.7	2.2	15.2	1.1
COc1ccc(OC2C(=O)N(Cc3ccc(F)cc3)C2c2ccc(OC)c(OC)c2)cc1 (configuration not stated)	-8.3	-2.2	1.7	-1.0	31.4	-0.5
C=CCn1c(COc2ccccc2)nnc1SCc1ccc(C#N)cc1	4.7	-3.0	22.9	5.9	38.6	-2.8
CCC1=NN(C(=O)C(=O)Nc2ccc(OC)cc2)C(O)(C(F)(F)F)C1 (configuration not stated)	3.3	-3.1	-5.3	3.3	71.7*	-2.7
SMILES	ASAP1 GAP inh	IMP-1 inhibitor	Calb FLC	ARFGAP1 inh	PHOSPHO1 inh	VIM-2 inhibitor
Cc1ccc(CNC(=O)Nc2ccc(F)cc2)n1C	5.1	-2.6	-4.2	-7.2	15.9	-3.4
CC(C)C[C@@H]1NC(=O)[C@@H]2CSCCS(=O)(=O)N2C1=O	16.5	.	.	-4.6	.	.
O=C(CSc1nncn1-c1ccccc1)Nc1ccc(N2CCOCC2)cc1	1.5	-3.0	-3.8	-0.1	86.9*	-1.7
COc1ccc(C(=O)NNC(=S)NC(=O)c2ccc(Cl)cc2)cc1	9.2	.	88.1*	-3.2	.	.
COc1ccc(C(=O)Nc2cccc(C(=O)N3CCCCC3)c2)cc1	0.3	-2.6	9.1	5.2	65.8*	-3.3
S=c1[nH]nc(-c2ccncc2)n1/N=C/c1cn(-c2ccccc2)nc1-c1ccccc1	9.1	-4.9	2.9	-12.6	90.4*	-3.1
CC(C)(C)C(=O)NC(Nc1cccc2cccnc12)C(Cl)(Cl)Cl (configuration not stated)	3.6	-1.1	-10.4	3.8	75.6*	-0.7
COc1ccccc1NC(=S)NNC(=O)c1ccc(O)cc1	-4.9	0.1	-3.1	10.4	70.9*	-1.4
c1ccc(-c2nnc(CSc3nnc(-c4ccncc4)n3Cc3ccco3)o2)cc1	-8.4	-3.4	20.1	3.8	41.2	-3.7
CCC(=O)N1CCN(c2ccc(Cl)cc2NC(=O)c2ccc3c(c2)OCCO3)CC1	1.6	-8.6	89.6*	-1.9	-5.8	-2.7
CN(C)CC(C)(C)CNS(=O)(=O)c1cccc(Cl)c1Cl	-6.6	-2.5	-7.7	9.0	75.3*	-2.1
Cn1c(=O)[nH]c(=O)c2c1nc(SCCN1CCCCC1)n2CCCc1ccccc1	4.2	-1.3	.	2.9	87.7*	0.7
O=C(N[C@H](Cc1ccccc1)C(=O)NCCCN1CCCC1=O)[C@H]1O[C@@H](n2ccc(=O)[nH]c2=O)[C@H](O)[C@@H]1O	-3.9	.	.	-9.9	.	.
Cc1cccc(N2CCN(CC(=O)Nc3ccc(S(=O)(=O)N4CCOCC4)cc3)CC2)c1C	1.8	4.5*	1.7	4.3	17.6	1.9
CSc1ccc(Cn2c(C)c(C(=O)NCc3ccco3)sc2=O)cc1	4.3	.	.	8.5	.	.
COCc1cc(N2CCN(C(=O)OC(C)(C)C)C[C@@H]2C)ccc1N1CC[C@H](O)C1	-4.8	.	.	-9.1	.	.
CCC(=O)NC(NC(=S)Nc1cccc2cccnc12)C(Cl)(Cl)Cl (configuration not stated)	-2.7	-4.2	7.9	1.3	-4.0	-3.7
O=C(c1ccc2c(c1)OCO2)N1CCC2(CC1)Oc1ccc(F)cc1C(=O)C21CC(c2cccnc2)=NO1 (configuration not stated)	-1.9	.	76.8*	-7.8	22.1	.
